LEDGF integ inh = blocks HIV-1 LEDGF/p75-dependent DNA integration. TR-FRET IN-LEDGF/p75 DNA integration, Eu/Cy5. inhibition, % at 3.7 µM. 370,000 tested, 0.64% active. AID 743269;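 active = inhibition above the screen-wide mean plus 3 SD, cut at about 13% in these data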;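 also: signal is the Cy5 over europium emission ratio at 671 and 618 nm; 0% = plate median of compound wells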
TDP2 inh = TDP2 (human) inhibition, absorbance primary screen. O95551. recombinant TDP2, T5PNP hydrolysis, p-nitrophenol absorbance 415 nm. inhibition, % at 12.8 µM. 370,000 tested, 0.34% active. AID 720702;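 active = inhibition above the mean of all tested compounds plus 3 SD, set per campaign, cut at about 25% in these data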;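 also: 0% = DMSO with enzyme and 100% = buffer with substrate but no TDP2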
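System – recombinant human TDP2 · Amount – 120 nM TDP2 per well · Buffer or medium – Mg2+-containing Tris-HCl buffer, pH 7.5 · Reagent – T5PNP substrate, 5 mM · Dosing – 12.8 µM single point, 1% DMSO · Incubation – 2 h at 37 °C · Measured by – epi absorbance · Read-out basis – percent inhibition · Benchmarks – high control without enzyme, low control DMSO plus TDP2 · Repeats – singlicate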
MBD2 DNA inh = MBD2-methylated oligo binding inhibition | Q9UBB5 | TR-FRET, MBD2 binding to methylated oligonucleotide | inhibition, % at 4.4 µM | 370,000 tested, 0.31% active | AID 686964; in the data active = inhibition above about 13%
UHRF1 binding = blocks human UHRF1 binding to methylated DNA. UHRF1 binding to methylated oligo, TR-FRET. inhibition, % at 4.4 µM. 370,000 tested, 0.75% active; in the data active = inhibition above about 21%;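 also: UHRF1 SRA domain binding a hemimethylated CpG hairpin DNA probe; 0% = median of test compound wells and 100% = reference inhibitor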
Target sequence (Q96T88 whole entry, looked up, the tested form may be a part): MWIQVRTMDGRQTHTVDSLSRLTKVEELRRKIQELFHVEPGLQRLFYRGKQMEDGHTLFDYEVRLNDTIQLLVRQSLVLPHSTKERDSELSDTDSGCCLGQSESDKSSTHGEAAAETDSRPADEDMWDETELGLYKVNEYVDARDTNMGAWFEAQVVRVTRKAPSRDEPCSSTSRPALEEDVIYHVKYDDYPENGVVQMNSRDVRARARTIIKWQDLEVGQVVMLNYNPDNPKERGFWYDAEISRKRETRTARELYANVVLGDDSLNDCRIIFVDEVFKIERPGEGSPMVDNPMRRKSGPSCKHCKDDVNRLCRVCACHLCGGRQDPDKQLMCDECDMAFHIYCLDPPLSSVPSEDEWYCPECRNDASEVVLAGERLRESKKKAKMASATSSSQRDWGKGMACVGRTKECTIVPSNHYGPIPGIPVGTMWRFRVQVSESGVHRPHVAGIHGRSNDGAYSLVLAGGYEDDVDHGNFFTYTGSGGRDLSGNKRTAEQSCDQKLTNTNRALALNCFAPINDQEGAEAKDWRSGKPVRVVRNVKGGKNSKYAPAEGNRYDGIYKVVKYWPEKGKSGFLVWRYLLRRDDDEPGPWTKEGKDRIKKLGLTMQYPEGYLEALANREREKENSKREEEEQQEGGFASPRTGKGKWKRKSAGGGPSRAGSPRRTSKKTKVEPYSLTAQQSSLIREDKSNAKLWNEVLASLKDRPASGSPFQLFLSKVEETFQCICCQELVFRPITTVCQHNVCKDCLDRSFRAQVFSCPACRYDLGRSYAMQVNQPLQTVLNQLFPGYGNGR
TDP2 confirm = confirmation of human TDP2 inhibitors | shares compounds with TDP2 inh | recombinant human TDP2, absorbance read-out | inhibition, % at 12.8 µM | 1,100 tested, 22% active | AID 743263; in the data active = inhibition above about 25%;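 also: 0% = vehicle with enzyme and 100% = no enzyme buffer only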
An asterisk follows results filed as active; · = not tested or not shown. Sampled rows, rich in hits. Any-hit rate of the full collection: about 1.6%.

SMILES	LEDGF integ inh	TDP2 inh	MBD2 DNA inh	UHRF1 binding	TDP2 confirm
COc1c(F)c(F)cc2c(=O)c(C(=O)O)cn(C3CC3)c12	-3	26*	0	-2	1
COc1cc(Br)c(C2C(C#N)=C(N)Oc3n[nH]c(-c4cccnc4)c32)cc1OC (configuration not stated)	7	43*	-2	-2	16
CN1C(=O)NC(c2ccccc2[N+](=O)[O-])C2=C1CC(C)(C)CC2=O (configuration not stated)	4	31*	-4	-6	13
C=CCn1c(=S)[nH]c2sccc2c1=O	-1	60*	-3	0	2
CC(=O)c1cc(-c2cc(C(F)(F)F)cc(C(F)(F)F)c2)c(=O)n2c1CCC2	3	2	-5	-3	·
CCCCN(C(C)=O)C1CC(=O)N(c2ccc(OCCC)cc2)C1=O (configuration not stated)	4	29*	0	-2	-5
CC(c1ccccc1)n1cc(C(=O)N2CCCC2)nn1 (configuration not stated)	-1	-1	-4	1	·
O=c1ccc2ccc(O)cc2o1	-4	-8	6	2	·
COC(=O)[C@]12C[C@H](CC(=O)NCc3ccc(C)o3)C(=O)N(Cc3ccco3)C1=C[C@H](COCc1ccccc1)O[C@@H]2C	6	-19	-4	4	·
COCCCNc1nc2cc(OC)c(OC)cc2c2nc(-c3ccccc3)nn12	-1	10	3	1	·
O=C(N/N=C/c1c(F)cccc1Cl)C1CC1	-3	63*	2	3	-1
Cc1ccc(OCc2nnc(SCC(=O)Nc3ccccc3-c3ccccc3)n2Cc2ccco2)cc1	4	-8	1	-1	·
Cc1ccc(NC(=O)CCSc2nnc(C)o2)cc1	0	28*	-7	-3	6
CCC[C@H]1[C@@H](OC(=O)N2CCN(c3ccccc3)CC2)CC[C@@]23CCCN2C(=O)CCC[C@@H]13	3	2	4	-2	·
CCC(C)N1CC(C(=O)NC2CCCCC2)CC1=O (configuration not stated)	6	25*	10	16	-5
Cc1cc(O)c2c(c1)C(=O)c1cccc(O)c1C2=O	-3	11	1	2	·
Cn1c(=O)[nH]c(=O)c2c1nc(N1CCNCC1)n2Cc1ccccc1	-1	26*	2	2	5
Cc1ccc(OCCN2CCCC2)cc1	0	25*	-6	-4	11
CC(=O)c1cc(OC(=O)N2CCOCC2)ccc1OC(=O)N1CCOCC1	1	75*	3	-2	-16
COc1cc2c(cc1OC)CN(C(=O)CCOc1ccccc1)CC2	1	9	3	-1	·
COC[C@H]1CCCN1c1cccc2c1S(=O)(=O)N1CC[C@@H](C1)O2	-3	-1	0	2	·
O=Cc1cc(N=Nc2cccc(C(=O)O)c2)ccc1O	1	-6	0	11	·
O=C(Nc1cccc(Cl)c1)OCCN1CCCC12CCC(c1ccccc1)CC2 (configuration not stated)	-1	2	-4	-1	·
Cn1cc(CN2CCN(CC(C)(C)C)C(CCO)C2)c2ccccc21 (configuration not stated)	1	-11	2	1	·
CN(c1cccnc1)c1ccc(NC(=O)Cc2c[nH]c3ccccc23)cc1Br	-1	-1	4	8	·
Cc1ccc(NS(=O)(=O)N2CCCCC2)cc1	2	3	2	13	·
O=C1NC(=O)/C(=C/c2ccccc2OCc2ccccc2)S1	3	25*	-5	-2	12
OC(CNCc1ccc(Cl)cc1)COc1ccccc1 (configuration not stated)	2	25*	-9	-1	-2
Cc1ccc(S(=O)(=O)c2c(N)n(/N=C/c3ccco3)c3nc4ccccc4nc23)cc1	1	-8	7	5	·
